Measured values as given in ChEMBL document CHEMBL4387702, “Design and synthesis novel di-carbonyl analogs of curcumin (DACs) act as potent anti-inflammatory agents against LPS-induced acute lung injury (ALI)” (Eur J Med Chem, 2019).

Assays:
Format in all cases: ADME, organism-based
Conditions in all cases: in vivo
[1] = MRT (0 to t) in Sprague-Dawley rat at 5 mg/kg, iv by UHPLC-MS/MS analysis
Procedure, shortened: (§1)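 Male Sprague-Dawley rats (250 ± 20 g) fasted overnight with free access to water, n = 5 per route. Intravenous dose was 5 mg/kg; the intragastric dose is printed as 20 mg/kg in the methods and 50 mg/kg in the table. Tail blood was taken at 0.083, 0.25, 0.5, 1, 2, 4, 6, 9, 12 and 24 h. Samples were centrifuged (12000 rpm, 10 min), deproteinized with 2 volumes of acetonitrile, re-centrifuged and quantified by UHPLC-MS/MS.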

[2] = AUC (0 to t) in Sprague-Dawley rat at 5 mg/kg, iv by UHPLC-MS/MS analysis; procedure, shortened: as §1
[3] = MRT (0 to infinity) in Sprague-Dawley rat at 50 mg/kg, po by UHPLC-MS/MS analysis; procedure, shortened: as §1
[4] = Apparent clearance during terminal phase in Sprague-Dawley rat at 5 mg/kg, iv by UHPLC-MS/MS analysis; procedure, shortened: as §1
[5] = Oral bioavailability in Sprague-Dawley rat at 50 mg/kg measured up to 24 hrs by LC-MS/MS analysis
Procedure, shortened: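 The rat oral and intravenous plasma profiles (n = 5, tail sampling to 24 h, UHPLC-MS/MS) were used. Oral bioavailability was calculated as F = (AUC p.o × Dose i.v)/(AUC i.v × Dose p.o).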

[6] = Apparent volume of distribution during terminal phase in Sprague-Dawley rat at 50 mg/kg, po by UHPLC-MS/MS analysis; procedure, shortened: as §1
[7] = AUC (0 to infinity) in Sprague-Dawley rat at 50 mg/kg, po by UHPLC-MS/MS analysis; set-up: dose 50 mg/kg, time infinity, route oral; procedure, shortened: as §1
[8] = AUC (0 to t) in Sprague-Dawley rat at 50 mg/kg, po by UHPLC-MS/MS analysis; procedure, shortened: as §1
[9] = Half life in Sprague-Dawley rat at 50 mg/kg, po by UHPLC-MS/MS analysis; procedure, shortened: as §1

MRT last [1]: 11.3 h
AUC(0-t) [2]: 34.4 ng·h/mL
MRT inf [3]: 12.3 h
CLz/F [4]: 404.4 L/h/kg
bioavailability [5]: 26.6%
Vz/F [6]: 827.1 L/kg
AUC [7]: 325.6 ng·h/mL
AUC(0-t) [8]: 231 ng·h/mL
t1/2 [9]: 6.7 h
Compound: COc1cc(/C=C/C(=O)N2CCC/C(=C\c3cc(OC)c(OC)c(OC)c3)C2=O)ccc1OC(C)=O
